Data taken from ChEMBL document CHEMBL4715796, “Discovery of Chromane Containing Hepatitis C Virus (HCV) NS5A Inhibitors with Improved Potency against Resistance-Associated Variants” (J Med Chem, 2016).

Tests used:
Assay type in all cases: cell-based
[1] = tested on: T1, Nonstructural protein 5A (Hepatitis C virus), Q5L478 [Y93H]; assay: Inhibition of NS5A Y93H mutant in Hepatitis C virus subtype 1a infected in human HuH7 cells assessed as reduction in viral replication by luciferase reporter gene assay; conditions: Huh-7
T1 sequence (whole entry): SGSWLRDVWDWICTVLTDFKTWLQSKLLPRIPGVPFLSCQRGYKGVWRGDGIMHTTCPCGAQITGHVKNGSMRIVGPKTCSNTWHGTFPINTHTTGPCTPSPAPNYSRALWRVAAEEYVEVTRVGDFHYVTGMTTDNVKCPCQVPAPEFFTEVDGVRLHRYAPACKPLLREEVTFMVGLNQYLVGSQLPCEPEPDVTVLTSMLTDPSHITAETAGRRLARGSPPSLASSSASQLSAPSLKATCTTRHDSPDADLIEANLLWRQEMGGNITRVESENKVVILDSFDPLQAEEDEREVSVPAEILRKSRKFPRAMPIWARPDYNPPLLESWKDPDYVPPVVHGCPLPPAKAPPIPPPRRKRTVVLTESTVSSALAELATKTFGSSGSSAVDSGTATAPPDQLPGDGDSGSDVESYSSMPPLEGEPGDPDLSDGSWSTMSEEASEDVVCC
Outline: (§1)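 NS5A resistance variants engineered into GT1a-H77 or GT1b-Con1 replicons. Each variant replicon is transfected transiently by electroporation into a Huh7-derived cell line. Percent inhibition is taken from the drop in luciferase signal at each compound concentration, and EC90 is calculated from these. Values are means of at least two experiments.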

[2] = tested on: Huh-7; assay: Inhibition of NS5A in Hepatitis C virus subtype 3a infected in human HuH7 cells assessed as reduction in viral replication by luciferase reporter gene assay
Outline: (§2)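 Transient replicon assay with GT1a-H77, GT1b-Con1 or chimeric replicons, electroporated into a Huh7-derived cell line. Percent inhibition of replication, read as a drop in luciferase signal, was calculated at each concentration to give EC90. Values are means of at least two experiments.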

[3] = tested on: Huh-7; assay: Inhibition of NS5A in Hepatitis C virus subtype 2b infected in human HuH7 cells assessed as reduction in viral replication by luciferase reporter gene assay; outline: as §2
[4] = tested on: Huh-7; assay: Inhibition of NS5A in Hepatitis C virus subtype 1a infected in human HuH7 cells assessed as reduction in viral replication by luciferase reporter gene assay; outline: as §2
[5] = tested on: Nonstructural protein 5A (Hepatitis C virus), Q5L478 [UNDEFINED MUTATION]; assay: Inhibition of NS5A L31V mutant in Hepatitis C virus subtype 1a infected in human HuH7 cells assessed as reduction in viral replication by luciferase reporter gene assay; conditions: Huh-7; outline: as §1
[6] = tested on: Huh-7; assay: Inhibition of NS5A in Hepatitis C virus subtype 4a infected in human HuH7 cells assessed as reduction in viral replication by luciferase reporter gene assay; outline: as §2
[7] = tested on: Huh-7; assay: Inhibition of NS5A in Hepatitis C virus subtype 1b infected in human HuH7 cells assessed as reduction in viral replication by luciferase reporter gene assay; outline: as §2

SMILES	EC90 [1] [nM]	EC90 [2] [nM]	EC90 [3] [nM]	EC90 [4] [nM]	EC90 [5] [nM]	EC90 [6] [nM]	EC90 [7] [nM]
COC(=O)N[C@H](C(=O)N1CCC[C@H]1c1ncc(-c2cc(F)c3c(c2)OC(c2ccc4c(c2)COCC4)n2c-3cc3cc(-c4cnc([C@@H]5CCCN5C(=O)[C@@H](NC(=O)OC)C(C)C)[nH]4)ccc32)[nH]1)C(C)C (stereo not given in full)	2	0.02	4	0.003			
COC(=O)N[C@H](C(=O)N1CCC[C@H]1c1ncc(-c2cc(F)c3c(c2)OC(c2ccc4c(c2)CCCO4)n2c-3cc3cc(-c4cnc([C@@H]5CCCN5C(=O)[C@@H](NC(=O)OC)C(C)C)[nH]4)ccc32)[nH]1)C(C)C (stereo not given in full)	4	0.02	7	0.003			
COC(=O)N[C@H](C(=O)N1CCC[C@H]1c1ncc(-c2cc(F)c3c(c2)OC(c2cccc4ccccc24)n2c-3cc3cc(-c4cnc([C@@H]5CCCN5C(=O)[C@@H](NC(=O)OC)C(C)C)[nH]4)ccc32)[nH]1)C(C)C (stereo not given in full)	32	0.1	31	0.01	0.09		
COC(=O)N[C@H](C(=O)N1CCC[C@H]1c1ncc(-c2cc(F)c3c(c2)OC(c2ccc4c(c2)COC4)n2c-3cc3cc(-c4cnc([C@@H]5CCCN5C(=O)[C@@H](NC(=O)OC)C(C)C)[nH]4)ccc32)[nH]1)C(C)C (stereo not given in full)	5	0.02	2	0.003			
COC(=O)N[C@H](C(=O)N1CCC[C@H]1c1ncc(-c2cc(F)c3c(c2)OC(c2ccc4c(c2)CC[C@@H](C)O4)n2c-3cc3cc(-c4cnc([C@@H]5CCCN5C(=O)[C@@H](NC(=O)OC)C(C)C)[nH]4)ccc32)[nH]1)C(C)C (stereo not given in full)	2	0.02	7	0.005			
COC(=O)N[C@H](C(=O)N1CCC[C@H]1c1ncc(-c2cc(F)c3c(c2)OC(c2ccc4c(c2)CC2CC2(C)O4)n2c-3cc3cc(-c4cnc([C@@H]5CCCN5C(=O)[C@@H](NC(=O)OC)C(C)C)[nH]4)ccc32)[nH]1)C(C)C (mixture of isomers)	1	0.03	5	0.005			
COC(=O)N[C@H](C(=O)N1CCC[C@H]1c1ncc(-c2cc(F)c3c(c2)OC(c2ccc4c(c2)OCC(=O)N4)n2c-3cc3cc(-c4cnc([C@@H]5CCCN5C(=O)[C@@H](NC(=O)OC)C(C)C)[nH]4)ccc32)[nH]1)C(C)C (stereo not given in full)	32	0.4	22	0.01			
COC(=O)N[C@H](C(=O)N1CCC[C@H]1c1ncc(-c2cc(F)c3c(c2)OC(c2ccc4c(c2)OCC4)n2c-3cc3cc(-c4cnc([C@@H]5CCCN5C(=O)[C@@H](NC(=O)OC)C(C)C)[nH]4)ccc32)[nH]1)C(C)C (mixture of isomers)	6	0.1	3	0.02	0.5		
COC(=O)N[C@H](C(=O)N1CCC[C@H]1c1ncc(-c2cc(F)c3c(c2)OC(c2ccc4c(c2)OCCC4(F)F)n2c-3cc3cc(-c4cnc([C@@H]5CCCN5C(=O)[C@@H](NC(=O)OC)C(C)C)[nH]4)ccc32)[nH]1)C(C)C (stereo not given in full)	0.7	0.007	0.2	0.002	0.01	0.002	0.002
COC(=O)N[C@H](C(=O)N1CCC[C@H]1c1ncc(-c2cc(F)c3c(c2)OC(c2ccc4c(c2)O[C@@H](C)CC4)n2c-3cc3cc(-c4cnc([C@@H]5CCCN5C(=O)[C@@H](NC(=O)OC)C(C)C)[nH]4)ccc32)[nH]1)C(C)C (stereo not given in full)	0.9	0.009	0.7	0.007	0.04	0.007	0.005
COC(=O)N[C@H](C(=O)N1CCC[C@H]1c1ncc(-c2cc(F)c3c(c2)OC(c2ccc4c(c2)CCCC4)n2c-3cc3cc(-c4cnc([C@@H]5CCCN5C(=O)[C@@H](NC(=O)OC)C(C)C)[nH]4)ccc32)[nH]1)C(C)C (stereo not given in full)	2	0.01	2	0.005			
COC(=O)N[C@H](C(=O)N1CCC[C@H]1c1ncc(-c2cc(F)c3c(c2)OC(c2ccc4c(c2)OC(C)(C)CC4)n2c-3cc3cc(-c4cnc([C@@H]5CCCN5C(=O)[C@@H](NC(=O)OC)C(C)C)[nH]4)ccc32)[nH]1)C(C)C (stereo not given in full)	1	0.02	2	0.005			
COC(=O)N[C@H](C(=O)N1CCC[C@H]1c1ncc(-c2cc(F)c3c(c2)OC(c2ccc4c(c2)O[C@H](C)CC4)n2c-3cc3cc(-c4cnc([C@@H]5CCCN5C(=O)[C@@H](NC(=O)OC)C(C)C)[nH]4)ccc32)[nH]1)C(C)C (stereo not given in full)	0.7	0.01	0.9	0.003	0.02	0.005	0.005
COC(=O)N[C@H](C(=O)N1CCC[C@H]1c1ncc(-c2cc(F)c3c(c2)OC(c2ccc4c(c2)CCC(C)(C)O4)n2c-3cc3cc(-c4cnc([C@@H]5CCCN5C(=O)[C@@H](NC(=O)OC)C(C)C)[nH]4)ccc32)[nH]1)C(C)C (stereo not given in full)	0.9	0.03	2	0.005			
COC(=O)N[C@H](C(=O)N1CCC[C@H]1c1ncc(-c2cc(F)c3c(c2)OC(c2ccc4cccnc4c2)n2c-3cc3cc(-c4cnc([C@@H]5CCCN5C(=O)[C@@H](NC(=O)OC)C(C)C)[nH]4)ccc32)[nH]1)C(C)C (stereo not given in full)	4	0.3	3	0.01	0.2		
COC(=O)N[C@H](C(=O)N1CCC[C@H]1c1ncc(-c2cc(F)c3c(c2)OC(c2ccc4c(c2)OCC(=O)N4C)n2c-3cc3cc(-c4cnc([C@@H]5CCCN5C(=O)[C@@H](NC(=O)OC)C(C)C)[nH]4)ccc32)[nH]1)C(C)C (stereo not given in full)	3	0.01	2	0.002			
COC(=O)N[C@H](C(=O)N1CCC[C@H]1c1ncc(-c2cc(F)c3c(c2)OC(c2ccc4c(c2)CC[C@H](C)O4)n2c-3cc3cc(-c4cnc([C@@H]5CCCN5C(=O)[C@@H](NC(=O)OC)C(C)C)[nH]4)ccc32)[nH]1)C(C)C (stereo not given in full)	3	0.01	7	0.004			
COC(=O)N[C@H](C(=O)N1CCC[C@H]1c1ncc(-c2cc(F)c3c(c2)OC(c2ccc4c(c2)OC(F)(F)O4)n2c-3cc3cc(-c4cnc([C@@H]5CCCN5C(=O)[C@@H](NC(=O)OC)C(C)C)[nH]4)ccc32)[nH]1)C(C)C (stereo not given in full)	8	0.1	5	0.004	0.5		
COC(=O)N[C@H](C(=O)N1CCC[C@H]1c1ncc(-c2cc(F)c3c(c2)OC(c2ccc4ccccc4c2)n2c-3cc3cc(-c4cnc([C@@H]5CCCN5C(=O)[C@@H](NC(=O)OC)C(C)C)[nH]4)ccc32)[nH]1)C(C)C (stereo not given in full)	7	0.04	1	0.02	0.2		
COC(=O)N[C@H](C(=O)N1CCC[C@H]1c1ncc(-c2cc(F)c3c(c2)OC(c2ccc4c(c2)OCO4)n2c-3cc3cc(-c4cnc([C@@H]5CCCN5C(=O)[C@@H](NC(=O)OC)C(C)C)[nH]4)ccc32)[nH]1)C(C)C (stereo not given in full)	4	1	3	0.008	0.2		
